Compound activity from PubChem BioAssay.
Only some compounds are listed: those with a hit (about 2.8% of all), similar ones and a draw of the others.
NPY-Y2 PAM-ag – potentiates or activates human NPY-Y2 receptor; cells expressing NPY-Y2, potentiator/agonist read-out; activation, % at 3.6 µM; actives 0.45% (n = 220,000); in the data active = activation above about 27%;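 also: cells stimulated with NPY near EC25 plus isoproterenol at EC100; 0% = vehicle plus submaximal agonist and 100% = vehicle plus saturating agonist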
NPY Y2 blocker – antagonists of human neuropeptide Y receptor Y2; P49146; NPY-Y2 expressing cells, antagonist mode; inhibition, % at 2.7 µM; actives 0.99% (n = 140,000);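 also: 0% = vehicle with agonist challenge and 100% = reference antagonist with challenge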
NPY-Y1 PAM-ag – human NPY-Y1 potentiation or agonism, primary screen. NPY-Y1 expressing cells, potentiator/agonist activation. activation, % at 3.6 µM. actives 0.37% (n = 220,000); in the data active = activation above about 33%, passing the limit was not always enough;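 also: cells stimulated with NPY at EC10 then isoproterenol at EC100; 0% = low agonist plus stimulus and 100% = saturating agonist plus stimulus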
Target sequence (P25929 whole entry, looked up): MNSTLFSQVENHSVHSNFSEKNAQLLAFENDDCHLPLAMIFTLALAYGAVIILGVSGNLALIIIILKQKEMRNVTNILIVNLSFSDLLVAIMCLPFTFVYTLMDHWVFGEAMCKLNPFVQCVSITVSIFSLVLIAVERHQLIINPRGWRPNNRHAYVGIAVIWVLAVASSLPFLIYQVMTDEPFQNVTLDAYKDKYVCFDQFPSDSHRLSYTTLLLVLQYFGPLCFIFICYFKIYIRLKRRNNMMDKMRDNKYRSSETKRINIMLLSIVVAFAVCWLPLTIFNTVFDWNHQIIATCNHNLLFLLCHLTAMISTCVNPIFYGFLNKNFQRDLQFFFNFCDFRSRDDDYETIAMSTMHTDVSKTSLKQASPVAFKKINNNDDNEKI
NPY Y1 blocker – NPY-Y1 (human) receptor antagonism; HEK293-CNG Y1 cells, membrane potential fluorescence; NPY at EC95, then isoproterenol; inhibition, % at 3.6 µM; actives 1% (n = 200,000);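 active = inhibition above the campaign mean inhibition of all tested compounds plus 3 SD, cut at about 20% in these data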;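 also: 0% = DMSO wells given NPY plus isoproterenol and 100% = isoproterenol alone without NPY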
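Test system – HEK293 Y1/CNG channel cell line · Also added – NPY agonist 25 nM, then isoproterenol 1 µM plus Ro 20-1724 25 µM · Compound dosing – one concentration, 3.6 µM, in 0.4% DMSO · Schedule – compound incubation 1 h at room temperature, readout 45 min post-stimulation · Technique – fluorescence, membrane potential probe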
Measles CPE – protection of cells from measles virus; Measles virus-infected cells, CPE protection, absorbance; protection (pct of control), % at 4 µM; actives 1.5% (n = 140,000); AID 841; in the data active = protection mostly above about 24%, no sharp cut-off; inactive = mostly below about 26%
MDM2 E3 inh – inhibitors of human Mdm2 E3 ubiquitin ligase. Q00987. cell-based MDM2 ubiquitination luciferase reporter, 2 h; 0 = plate control, 100 = twice control, blank-subtracted. signal enhancement, % at 5 µM. actives 0.11% (n = 210,000);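 active = signal enhancement of 30% or more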;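 also: luminescence tracks abundance of the self-degrading MDM2-luciferase fusion protein; higher signal means inhibition of MDM2 E3 ligase activity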
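Test system: stable mammalian line carrying autodegrading MDM2–luciferase fusion reporter; quantity: 2000 cells in each well; times: 4 h cell settling then 2 h compound exposure, 37 °C; detection: luminescence with SteadyLite reagent, 15 min at room temperature; evaluation: percent signal gain over controls, blank-subtracted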
NPY1 antag conf – confirmation of human neuropeptide Y receptor Y1 antagonists. actives 21% (n = 1,200). AID 1254. inhibition, % at 3.6 µM. HEK293-CNG NPY-Y1, membrane potential fluorescence, cAMP; NPY challenge against isoproterenol-raised cAMP. shares compounds with NPY Y1 blocker; in the data active = inhibition above about 20%;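 also: 0% = vehicle with agonist plus stimulus and 100% = stimulus alone without agonist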
NPY-Y2 antag ct – human NPY-Y2 antagonism in NPY-Y1 counter-screen. shares compounds with NPY Y1 blocker. HEK293 NPY-Y2 CNG membrane potential fluorescence; cells given NPY, then isoproterenol. inhibition, % at 3.6 µM. actives 28% (n = 1,200);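 also: 0% = DMSO with agonist challenge and 100% = reference antagonist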
Starred values were filed as active, the others as inactive. Rule as the data show it, unless noted: active = inhibition above about 17%; inactive = the rest.

Results for Cc1nn(Cc2ccccc2)c(C)c1NC(=O)CSc1nc(-c2ccccc2)nc2c1cnn2-c1ccccc1 ?
NPY-Y2 PAM-ag: 2; NPY Y2 blocker: 2; NPY-Y1 PAM-ag: 1; NPY Y1 blocker: -4; Measles CPE: 6; MDM2 E3 inh: -10

How did CCC1(C)Cc2ccccc2-c2[nH][nH]c(=O)c21 (stereo unspecified) do in these assays?
NPY-Y2 PAM-ag: -3; NPY-Y1 PAM-ag: -6; NPY Y1 blocker: 55*; MDM2 E3 inh: -10; NPY1 antag conf: 18; NPY-Y2 antag ct: 4

How did COc1ccc(-c2nnn(CC(=O)NCCc3c[nH]c4ccccc34)n2)cc1OC do in these assays?
NPY-Y2 PAM-ag: -31; NPY Y2 blocker: 4; NPY-Y1 PAM-ag: -17; NPY Y1 blocker: 5; Measles CPE: 7; MDM2 E3 inh: 1

Results for COc1ccc(-c2cc(C(F)(F)F)nc(N3CCN(C)CC3)n2)cc1 ?
NPY-Y2 PAM-ag: -47; NPY Y2 blocker: 13; NPY-Y1 PAM-ag: -46; NPY Y1 blocker: 25*; Measles CPE: 13; MDM2 E3 inh: -6; NPY1 antag conf: 9; NPY-Y2 antag ct: 13

What do the screens show for `CCOc1cc(/C=C2\CCC/C(=C\c3cc(Cl)c(O)c(OCC)c3)C2=O)cc(Cl)c1O`?
NPY-Y2 PAM-ag: -44; NPY Y2 blocker: 16; NPY-Y1 PAM-ag: -55; NPY Y1 blocker: 44*; Measles CPE: 3; MDM2 E3 inh: -16; NPY1 antag conf: 45*; NPY-Y2 antag ct: 44*

Results for COc1cnc(-c2ccccn2)nc1Oc1ccc(Cl)c2ccccc12 ?
NPY-Y2 PAM-ag: -61; NPY Y2 blocker: 15; NPY-Y1 PAM-ag: -48; NPY Y1 blocker: 25*; Measles CPE: 23; MDM2 E3 inh: 1; NPY1 antag conf: 15; NPY-Y2 antag ct: 22*

Results for C=CCNC(=O)CSc1nnc(C(CC)N(C)C)n1C1CCCCC1 (stereo unspecified) ?
NPY-Y2 PAM-ag: 12; NPY-Y1 PAM-ag: 20; MDM2 E3 inh: -16

Results for NC(=O)CSc1nc2sc3c(c2c2ncnn12)CCCC3 ?
NPY-Y2 PAM-ag: -8; NPY Y2 blocker: 1; NPY-Y1 PAM-ag: -9; NPY Y1 blocker: 2; Measles CPE: 8; MDM2 E3 inh: 1

How did COc1ccc(-c2nnc(SCc3ccccc3F)o2)cc1 do in these assays?
NPY-Y2 PAM-ag: -4; NPY Y2 blocker: 6; NPY-Y1 PAM-ag: -20; NPY Y1 blocker: 22*; Measles CPE: 0; MDM2 E3 inh: -30; NPY1 antag conf: 9; NPY-Y2 antag ct: 11

How did CCc1cccc(CC)c1NC(=O)COC(=O)C1(C)CC1(Cl)Cl (stereo unspecified) do in these assays?
NPY-Y2 PAM-ag: -7; NPY-Y1 PAM-ag: -4; NPY Y1 blocker: 29*; MDM2 E3 inh: 0; NPY1 antag conf: 11; NPY-Y2 antag ct: 18*

What do the screens show for `NCCOc1ccc(C23CC4CC(CC(C4)C2)C3)cc1`?
NPY-Y2 PAM-ag: -14; NPY-Y1 PAM-ag: -34; NPY Y1 blocker: 22*; MDM2 E3 inh: -7; NPY1 antag conf: 21*; NPY-Y2 antag ct: 35*

How did O=C(COC(=O)c1ccc([N+](=O)[O-])s1)Nc1ncc(C(F)(F)F)cc1Cl do in these assays?
NPY-Y2 PAM-ag: 7; NPY Y2 blocker: 2; NPY-Y1 PAM-ag: 0; NPY Y1 blocker: 3; Measles CPE: 7; MDM2 E3 inh: -16

What do the screens show for `O=C1CC(NNc2nc3ccccc3s2)C(=O)N1c1ccccc1` (stereo unspecified)?
NPY-Y2 PAM-ag: 3; NPY Y2 blocker: 0; NPY-Y1 PAM-ag: 10; NPY Y1 blocker: -3; Measles CPE: 16; MDM2 E3 inh: -8

Results for CCOC(=O)C1=C(C)OC(N)=C(C#N)C1c1ccc(C)s1 (stereo unspecified) ?
NPY-Y2 PAM-ag: -1; NPY-Y1 PAM-ag: 8; NPY Y1 blocker: -5; MDM2 E3 inh: -15

What do the screens show for `O=C(NC(=S)N(CC1CCC1)CC1CCCO1)c1cccc([N+](=O)[O-])c1` (stereo unspecified)?
NPY-Y2 PAM-ag: -12; NPY-Y1 PAM-ag: 2; NPY Y1 blocker: 2; MDM2 E3 inh: -4

What do the screens show for `O=C(c1ccc2c(c1)OCO2)N(CC1CCCO1)C1(C(=O)NC2CCCC2)CCCCC1` (stereo unspecified)?
NPY-Y2 PAM-ag: 1; NPY Y2 blocker: 16; NPY-Y1 PAM-ag: -2; NPY Y1 blocker: 30*; Measles CPE: 9; MDM2 E3 inh: -1; NPY1 antag conf: 13; NPY-Y2 antag ct: 8

How did COc1ccc2nc(-c3ccc(Cl)cc3)cc(C(=O)O)c2c1 do in these assays?
NPY-Y2 PAM-ag: 4; NPY-Y1 PAM-ag: -3; MDM2 E3 inh: -13

What do the screens show for `O=C(c1cnn2c(C(F)(F)F)cc(-c3ccco3)nc12)N1CCc2ccccc2C1`?
NPY-Y2 PAM-ag: -18; NPY Y2 blocker: 11; NPY-Y1 PAM-ag: -49; NPY Y1 blocker: 21*; MDM2 E3 inh: -24; NPY1 antag conf: 10; NPY-Y2 antag ct: 7

Results for COC(=O)c1cc([N+](=O)[O-])c(-n2cncn2)c([N+](=O)[O-])c1 ?
NPY-Y2 PAM-ag: -8; NPY-Y1 PAM-ag: 1; NPY Y1 blocker: 28*; MDM2 E3 inh: -2; NPY1 antag conf: -3; NPY-Y2 antag ct: -4

Results for CCn1c(=O)c([N+](=O)[O-])c(NCC2CCCO2)c2ccccc21 (stereo unspecified) ?
NPY-Y2 PAM-ag: -9; NPY-Y1 PAM-ag: -5; MDM2 E3 inh: -5

How did Cc1cc(C#N)c(C)c(SCc2[nH]nc3c2C(c2ccccc2)C(C#N)=C(N)O3)n1 (stereo unspecified) do in these assays?
NPY-Y2 PAM-ag: -16; NPY Y2 blocker: 8; NPY-Y1 PAM-ag: -27; NPY Y1 blocker: 21*; Measles CPE: 16; MDM2 E3 inh: 15; NPY1 antag conf: 59*; NPY-Y2 antag ct: 39*

Results for CC(=O)c1cccc(NC(=O)C(C)N(C)CC(=O)Nc2ccc(Cl)cc2)c1 (stereo unspecified) ?
NPY-Y2 PAM-ag: -4; NPY-Y1 PAM-ag: 5; MDM2 E3 inh: -8

Results for O=C(CSc1nncs1)NCCCc1ccccc1 ?
NPY-Y2 PAM-ag: 1; NPY-Y1 PAM-ag: -1; NPY Y1 blocker: 1; MDM2 E3 inh: -13
